Assay results as given in ChEMBL document CHEMBL1128739, “Structure-activity relationships in the 8-amino-6,7,8,9-tetrahydro-3H-benz[e]indole ring system. 2. Effects of 8-amino nitrogen substitution on serotonin receptor binding and pharmacology” (J Med Chem, 1995).
The source made the active and inactive calls. The rule behind the calls is not given here.

How the values were obtained:
[1] = system: Rattus norvegicus; assay: In vivo changes in different brain area levels of 5-HTP in reserpinized rat limbic system.; format: functional
Summary of the method: (§1)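 Male Sprague-Dawley rats (200-300 g) pretreated with reserpine 5 mg/kg sc 18 h before. Injection volume 5 mL/kg at neutral pH. Brain-region 5-HTP measured by HPLC with electrochemical detection. Dose-response curves used four to six doses, n = 4.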

[2] = system: Rattus norvegicus; assay: The compound was tested in vivo for biochemical effect against the changes in different brain area levels of DOPA in reserpinized rat hemispheres (mainly cortex); inactive at dose 50 uM/kg; Inactive; format: functional, organism-based
[3] = system: Rattus norvegicus; assay: In vivo changes in different brain area levels of 5-HTP in reserpinized rat corpus striatum.; format: functional; summary of the method: as §1
[4] = biological target: T1, 5-hydroxytryptamine receptor 1B (Homo sapiens, UniProt P28222); assay: The compound was tested in vitro for binding affinity against cloned mammalian 5-hydroxytryptamine 1D receptor beta expressed in CHO cells, by using [3H]5-HT as radioligand; format: cell-based; parameters: concentration or dose not given beside the values; conditions: concentration not given here
T1 sequence (P28222 whole entry): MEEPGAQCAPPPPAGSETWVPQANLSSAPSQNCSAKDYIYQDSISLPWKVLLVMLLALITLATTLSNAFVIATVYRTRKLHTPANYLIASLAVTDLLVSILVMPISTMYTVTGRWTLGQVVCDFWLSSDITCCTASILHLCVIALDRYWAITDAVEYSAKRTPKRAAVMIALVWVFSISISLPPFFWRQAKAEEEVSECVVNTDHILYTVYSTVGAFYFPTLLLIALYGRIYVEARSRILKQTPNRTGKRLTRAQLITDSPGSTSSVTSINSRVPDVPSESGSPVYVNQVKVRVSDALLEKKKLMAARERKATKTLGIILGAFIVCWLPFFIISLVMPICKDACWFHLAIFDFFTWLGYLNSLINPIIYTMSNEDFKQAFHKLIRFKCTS
Summary of the method: (§2)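 Membranes from CHO cells stably expressing the cloned receptor, made by mechanical disruption in ice-cold Tris/EDTA/EGTA pH 7.4 and differential centrifugation. [3H]serotonin at 1.7 nM in 50 mM Tris, 5 mM MgCl2, 0.1% ascorbic acid, pH 7.4. 11 drug concentrations in duplicate, 1 h at room temperature protected from light, then filtration. Excess serotonin defines nonspecific binding. One-site IC50 fit, Ki by Cheng-Prusoff.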

[5] = system: Rattus norvegicus; assay: The compound was tested in vivo for biochemical effect against the changes in different brain area levels of DOPA in reserpinized rat limbic system; format: functional
Summary of the method: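 Rats (male Sprague-Dawley, 200-300 g) received reserpine 5 mg/kg sc 18 h before. Injections 5 mL/kg at neutral pH. DOPA accumulation measured by HPLC with electrochemical detection as an index of DA or NE synthesis rate. Four to six dose levels, n = 4. ED50 from a sigmoidal fit.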

[6] = biological target: D(3) dopamine receptor (Rattus norvegicus) (UniProt P19020); assay: The compound was tested in vitro for binding affinity against cloned mammalian Dopamine receptor D3 expressed in CHO cells by, using [3H]spiperone as radioligand; inactive at 10E-6 M; format: cell-based
Sequence of D(3) dopamine receptor (Rattus norvegicus) (P19020 whole entry): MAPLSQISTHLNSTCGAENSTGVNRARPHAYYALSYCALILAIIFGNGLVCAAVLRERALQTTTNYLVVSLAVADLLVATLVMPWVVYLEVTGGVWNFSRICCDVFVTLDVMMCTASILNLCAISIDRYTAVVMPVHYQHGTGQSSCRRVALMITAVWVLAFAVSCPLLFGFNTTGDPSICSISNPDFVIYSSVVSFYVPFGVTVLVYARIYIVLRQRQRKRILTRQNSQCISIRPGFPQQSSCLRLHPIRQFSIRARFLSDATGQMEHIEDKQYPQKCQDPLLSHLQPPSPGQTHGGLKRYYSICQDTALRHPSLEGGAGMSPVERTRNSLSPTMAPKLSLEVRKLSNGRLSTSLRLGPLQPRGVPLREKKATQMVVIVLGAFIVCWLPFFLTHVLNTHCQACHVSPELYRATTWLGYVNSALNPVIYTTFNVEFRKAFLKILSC

[7] = system: Rattus norvegicus; assay: The compound was tested in vivo for biochemical effect against the changes in different brain area levels of DOPA in reserpinized rat corpus striatum; format: functional
Summary of the method: (§3)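 Male Sprague-Dawley rats (200-300 g) pretreated with reserpine 5 mg/kg sc 18 h before. Injection volume 5 mL/kg, test solutions at neutral pH. DOPA and 5-HTP in limbic system, striatum and hemispheres measured by HPLC with electrochemical detection. Dose-response curves from four to six dose levels (n = 4) per brain area.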

[8] = biological target: T2, D(2) dopamine receptor (Rattus norvegicus, UniProt P61169); assay: Binding affinity rat Dopamine receptor D2 expressed in CHO-K1 cells by [3H]U-86170 displacement.; format: cell-based
T2 sequence (P61169 whole entry): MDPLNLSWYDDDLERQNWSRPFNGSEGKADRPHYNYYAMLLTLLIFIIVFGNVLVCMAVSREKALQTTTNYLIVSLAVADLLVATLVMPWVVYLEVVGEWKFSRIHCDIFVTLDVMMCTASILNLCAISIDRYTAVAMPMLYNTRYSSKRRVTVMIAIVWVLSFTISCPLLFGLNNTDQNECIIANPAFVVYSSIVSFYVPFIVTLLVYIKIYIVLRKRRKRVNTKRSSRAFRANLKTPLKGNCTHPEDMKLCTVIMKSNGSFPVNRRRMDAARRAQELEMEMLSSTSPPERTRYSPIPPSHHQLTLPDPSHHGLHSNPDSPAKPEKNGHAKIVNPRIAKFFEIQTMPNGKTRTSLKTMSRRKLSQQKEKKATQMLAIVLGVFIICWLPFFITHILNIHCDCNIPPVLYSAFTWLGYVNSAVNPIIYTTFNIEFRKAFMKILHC

[9] = system: Rattus norvegicus; assay: In vivo for biochemical effect against brain area levels of 5-HTP in reserpinized rat hemispheres (mainly cortex).; format: functional; summary of the method: as §3
[10] = biological target: 5-hydroxytryptamine receptor 1D (Homo sapiens, UniProt P28221); assay: In vitro binding affinity against cloned mammalian 5-hydroxytryptamine 1D receptor alpha expressed in CHO cells, by using [3H]5-HT as radioligand; format: cell-based
Sequence of 5-hydroxytryptamine receptor 1D (P28221 whole entry): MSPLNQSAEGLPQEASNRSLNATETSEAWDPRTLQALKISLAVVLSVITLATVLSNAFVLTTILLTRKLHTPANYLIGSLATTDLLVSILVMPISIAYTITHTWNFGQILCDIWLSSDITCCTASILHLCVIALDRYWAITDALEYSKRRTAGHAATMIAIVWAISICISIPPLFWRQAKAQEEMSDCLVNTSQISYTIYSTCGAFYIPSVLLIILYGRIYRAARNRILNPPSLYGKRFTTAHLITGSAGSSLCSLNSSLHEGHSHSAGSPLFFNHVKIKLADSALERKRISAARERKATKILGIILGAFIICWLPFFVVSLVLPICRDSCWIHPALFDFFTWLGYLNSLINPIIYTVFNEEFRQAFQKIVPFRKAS
Summary of the method: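 Competition binding on CHO-cell membranes (20-60 μg protein) in 50 mM Tris, 5 mM MgCl2, 0.1% ascorbic acid, pH 7.4. Nonspecific binding defined with excess serotonin. 11 drug concentrations, each in duplicate. Incubated 1 h at room temperature, protected from light, then filtered and scintillation counted. IC50 taken from a one-site fit; Ki by Cheng-Prusoff.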

[11] = system: Rattus norvegicus; assay: The compound was tested in vivo for biochemical effect against the changes in different brain area levels of DOPA in reserpinized rat limbic system at dose 12.5 uM/kg; Partial effect; format: functional, organism-based
[12] = system: Rattus norvegicus; assay: The compound was tested in vivo for biochemical effect against the changes in different brain area levels of DOPA in reserpinized rat corpus striatum at dose 12.5 uM/kg; Partial effect; format: functional, organism-based; summary of the method: as §3
[13] = system: Rattus norvegicus; assay: The compound was tested in vivo for biochemical effect against the changes in different brain area levels of DOPA in reserpinized rat hemispheres (mainly cortex)at dose 12.5 uM/kg; Partial effect; format: functional, organism-based
[14] = biological target: T2, D(2) dopamine receptor; assay: In vitro binding affinity against cloned mammalian Dopamine receptor D2 expressed in CHO cells using [3H]U-86170 as radioligand; format: cell-based
Summary of the method: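 Membranes from CHO cells (20-60 μg protein) in 20 mM HEPES, 10 mM MgSO4, pH 7.4. Nonspecific binding defined with excess haloperidol. 11 concentrations, each in duplicate. Incubated 1 h at room temperature, then filtered and counted. IC50 from a one-site competition fit, converted to Ki by Cheng-Prusoff.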

[15] = biological target: D(3) dopamine receptor (Rattus norvegicus, UniProt P19020); assay: In vitro binding affinity against cloned mammalian Dopamine receptor D3 expressed in CHO cells by, using [3H]-spiperone as radioligand; format: cell-based
Sequence of D(3) dopamine receptor (P19020 whole entry): as the sequence (P19020 whole entry) above

[16] = system: Rattus norvegicus; assay: The compound was tested in vivo for biochemical effect against the changes in different brain area levels of 5-HTP in reserpinized rat hemispheres (mainly cortex)at does 50 uM/kg; Partial effect; format: functional, organism-based
[17] = system: Rattus norvegicus; assay: The compound was tested in vivo for biochemical effect against the changes in different brain area levels of DOPA in reserpinized rat limbic system; Inactive; format: functional, organism-based
[18] = system: Rattus norvegicus; assay: The compound was tested in vivo for biochemical effect against the changes in different brain area levels of 5-HTP in reserpinized rat limbic system at dose 50 uM/kg; Partial effect; format: functional, organism-based
[19] = system: Rattus norvegicus; assay: The compound was tested in vivo for biochemical effect against the changes in different brain area levels of DOPA in reserpinized rat corpus striatum at does 50 uM/kg; Inactive; format: functional, organism-based
[20] = system: Rattus norvegicus; assay: (§4) The compound was tested in vivo for biochemical effect against the changes in different brain area levels of DOPA in reserpinized rat hemispheres (mainly cortex)at does 50 uM/kg; Inactive; format: functional, organism-based
[21] = system: Rattus norvegicus; assay: The compound was tested in vivo for biochemical effect against the changes in different brain area levels of 5-HTP in reserpinized rat corpus striatum at does 50 uM/kg; Partial effect; format: functional, organism-based
[22] = biological target: T1, 5-hydroxytryptamine receptor 1B; assay: In vitro binding affinity against cloned mammalian 5-hydroxytryptamine 1D receptor beta expressed in CHO cells, by using [3H]5-HT as radioligand; format: cell-based; summary of the method: as §2
[23] = system: Rattus norvegicus; assay: The compound was tested in vivo for biochemical effect against the changes in different brain area levels of DOPA in reserpinized rat limbic system at dose 12.5 uM/kg; Inactive; format: functional, organism-based
[24] = system: Rattus norvegicus; assay: The compound was tested in vivo for biochemical effect against the changes in different brain area levels of DOPA in reserpinized rat hemispheres (mainly cortex)at dose 12.5 uM/kg; Inactive; format: functional, organism-based
[25] = system: Rattus norvegicus; assay: The compound was tested in vivo for biochemical effect against the changes in different brain area levels of DOPA in reserpinized rat corpus striatum at dose 12.5 uM/kg; Inactive; format: functional, organism-based; summary of the method: as §3
[26] = system: Rattus norvegicus; assay: The compound was tested in vivo for biochemical effect against the changes in different brain area levels of DOPA in reserpinized rat hemispheres (mainly cortex); inactive at the highest dose tested (3.1); format: functional, organism-based; summary of the method: as §3
[27] = system: Rattus norvegicus; assay: as §4; format: functional, organism-based; summary of the method: as §3; remark: listed apart in the source
[28] = system: Rattus norvegicus; assay: The compound was tested in vivo for biochemical effect against the changes in different brain area levels of DOPA in reserpinized rat corpus striatum at dose 50 uM/kg; Inactive; format: functional, organism-based; summary of the method: as §3
[29] = system: Rattus norvegicus; assay: The compound was tested in vivo for biochemical effect against the changes in different brain area levels of DOPA in reserpinized rat limbic system at does 50 uM/kg; Inactive; format: functional, organism-based; summary of the method: as §3

SMILES: c1cc2c3c(ccc2[nH]1)CCC(N1CCCC1)C3 (stereo not drawn)
- ED50 [1]: 0.092 µmol/kg
- ED50 [2]: inactive
- ED50 [3]: 0.066 µmol/kg
- inhibition [4]: < 45%
- ED50 [5]: 1.57 µmol/kg
- inhibition [6]: < 45%
- ED50 [7]: 3.26 µmol/kg
- Ki [8]: 94 nM
- ED50 [9]: 0.051 µmol/kg
- Ki [10]: 77 nM

SMILES: O=Cc1c[nH]c2ccc3c(c12)CC(N1CCCC1)CC3 (stereo not drawn)
- ED50 [1]: 0.58 µmol/kg
- ED50 [11]: Weak activity
- ED50 [3]: 0.58 µmol/kg
- ED50 [12]: Weak activity
- ED50 [13]: Weak activity
- ED50 [9]: 0.86 µmol/kg
- Ki ([14]; read-out: Ki): > 1000 nM
- Ki ([15]; cho): Not Active

SMILES: CCCN(CCC)CC1CCc2ccc3[nH]cc(C=O)c3c2C1 (stereo not drawn)
- ED50 [16]: Weak activity
- ED50 [17]: inactive
- ED50 [18]: Weak activity
- Ki ([14]; cho): Not Active
- ED50 [19]: inactive
- ED50 [20]: inactive
- ED50 [21]: Weak activity

SMILES: CCCN(CCCCN1C(=O)CC(C)(C)CC1=O)[C@@H]1CCc2ccc3[nH]cc(C=O)c3c2C1
- Ki [22]: 119 nM
- ED50 [23]: inactive
- ED50 [1]: 3.78 µmol/kg
- ED50 [3]: 2.98 µmol/kg
- ED50 [9]: 4.63 µmol/kg
- Ki ([14]; read-out: Ki): 62 nM
- ED50 [24]: inactive
- ED50 [25]: inactive
- Ki [10]: 5 nM
- Ki ([15]; read-out: Ki): 154 nM

SMILES: CCCN(CCC)[C@@H]1CCc2ccc3[nH]ccc3c2C1
- ED50 [26]: inactive

SMILES: CN(C)[C@H]1CCc2ccc3[nH]cc(C=O)c3c2C1
- ED50 [1]: 13.1 µmol/kg
- ED50 [3]: 12.1 µmol/kg
- ED50 [27]: inactive
- ED50 [9]: 15.3 µmol/kg
- Ki ([14]; read-out: Ki): 250 nM
- ED50 [28]: inactive
- ED50 [29]: inactive
